Compound activity (PubChem)
A selection: hits, their analogues and other compounds. The true share with any hit is near 2.2%.
CHRM5 PAM – human M5 muscarinic receptor positive allosteric modulators, primary screen, CHO-K1 cells, Fluo-8 calcium fluorescence; actives 0.3% (n = 360,000); Muscarinic acetylcholine receptor M5 (Homo sapiens), P08912; activation, % at 3 µM; CHO-K1 hM5, ACh EC20 PAM; 0% = ACh EC20, 100% = ACh EC100; AID 624038, 2012;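 active = activation above the run cutoff, the mean activation of all test compounds plus 3 SD, cut at about 18% in these data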
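Assay system: CHO-K1 hM5 cells. Also added: acetylcholine at EC20 concentration, added after compound. Dosing: 3 µM, single dose. Times: compound preincubation 140 s before EC20 acetylcholine addition. Signal: Fluo-8 calcium fluorescence. Measure: % activation relative to EC20 and EC100 ACh responses. Repeats: singlicate, one well per test compound.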
M5 ag – human M5 muscarinic receptor agonists, primary screen, CHO-K1 cells, Fluo-8 calcium fluorescence | actives 0.19% (n = 360,000) | activation, % at 3 µM | AID 624037, 2012 | CHO-K1 hM5 cells; 0% DMSO wells, 100% maximal acetylcholine response;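 active = activation above the run's mean over test compounds plus 3 SD, cut at about 23% in these data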;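 also: signal is peak over basal fluorescence ratio across the kinetic read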
M1 antag – human M1 muscarinic receptor antagonists, primary screen, CHO-K1 cells, Fluo-8 calcium fluorescence, 1536-well; AID 588852, 2011; actives 1.3% (n = 360,000); inhibition, % at 3 µM; CHO-K1 hM1, ACh EC80 antagonist;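 active = percent inhibition above its own plate's cutoff, namely the mean of that plate's compound wells plus 3 SD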;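 also: peak over basal fluorescence ratio during 140 s after agonist addition; 0% = ACh EC80 plus DMSO and 100% = DMSO alone without agonist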
Target sequence (P11229 whole entry, looked up): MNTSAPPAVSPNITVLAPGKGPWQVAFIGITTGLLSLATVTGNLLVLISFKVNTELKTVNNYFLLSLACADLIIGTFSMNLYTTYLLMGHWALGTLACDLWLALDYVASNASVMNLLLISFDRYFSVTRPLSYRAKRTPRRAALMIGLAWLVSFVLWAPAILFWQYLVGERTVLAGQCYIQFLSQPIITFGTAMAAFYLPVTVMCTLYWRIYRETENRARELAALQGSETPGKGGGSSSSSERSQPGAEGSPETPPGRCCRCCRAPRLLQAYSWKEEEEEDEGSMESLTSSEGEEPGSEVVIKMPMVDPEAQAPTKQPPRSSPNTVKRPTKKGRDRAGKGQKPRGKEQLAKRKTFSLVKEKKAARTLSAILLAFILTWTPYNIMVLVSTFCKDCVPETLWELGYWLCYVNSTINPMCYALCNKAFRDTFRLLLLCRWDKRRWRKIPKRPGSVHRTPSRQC
CHRM5 antagonist – human M5 muscarinic receptor antagonists, primary screen, CHO cells, Fluo-8 calcium fluorescence; CHO-hM5 cells, ACh EC80; inhibition, % at 3 µM; actives 0.59% (n = 360,000); AID 624040, 2012;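 active = inhibition above a per-plate cutoff, the mean of that plate's test compounds plus 3 SD, cut at about 27% in these data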;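 also: 0% = acetylcholine EC80 with DMSO and 100% = DMSO without agonist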
CHRM1 PAM – human M1 muscarinic receptor positive allosteric modulators, primary screen, CHO-K1 cells, Fluo-8 calcium fluorescence, 1536-well | AID 588819, 2011 | activation, % at 3 µM | CHO-K1 hM1, ACh EC20; 0% = ACh EC20, 100% = maximal ACh | Muscarinic acetylcholine receptor M1 (Homo sapiens), P11229 | actives 0.088% (n = 360,000); in the data active = activation above about 19%, passing the limit was not always enough
CHRM1 agonist – human M1 muscarinic receptor agonists, primary screen, Fluo-8 calcium fluorescence, CHO-K1 cells, HTS | activation, % at 3 µM | AID 588814, 2011 | actives 0.33% (n = 360,000) | CHO-K1 hM1, agonist mode; 0% DMSO, 100% acetylcholine EC100;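 active = activation above the run's mean compound activation plus 3 SD, cut at about 16% in these data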;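 also: peak over basal fluorescence ratio within a 140 s kinetic read after compound addition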
The depositor's hits bear a star; x = no result given.

SMILES	CHRM5 PAM	M5 ag	M1 antag	CHRM5 antagonist	CHRM1 PAM	CHRM1 agonist
Cc1ccc(NC(=O)CCCc2nc3ccccc3s2)c(O)c1	-4	-2	9	14	-3	-6
CC1(NC(=S)Nc2ccc(NC(=S)NC3(C)CCS(=O)(=O)C3)cc2)CCS(=O)(=O)C1 (configuration not stated)	2	0	-7	-3	6	17*
Cc1ccc(NC(=O)CSc2ncnc3ccccc23)cc1S(=O)(=O)N1CCCCC1	-18	3	23	30*	-10	-7
COC(=O)c1cn(-c2ccccc2)nc1-c1ccc(OC)c(OC)c1	19*	6	-9	12	13	2
CN1CCN(CC#CC(C)(O)C2CC3C=CC2C3)CC1 (configuration not stated)	-3	-8	4	-1	-4	-6
O=C(Nc1ccc(C(=O)O)cc1)Nc1ccc([N+](=O)[O-])cc1	-3	0	-6	4	2	-2
OC(c1cccs1)(c1cccs1)C1C[N+]2(CF)CCC1CC2 (configuration not stated)	-15	-7	83*	63*	-22	-8
COc1ccccc1OCCn1ccnc1	-5	-11	-18	-2	13	-3
Cc1cccc(NC(=O)c2sc3nc(-c4ccccc4)cn3c2C)n1	-9	8	-2	0	-6	4
CC(Oc1ccc(Cl)cc1)C(=O)NNC(=S)NC(=O)c1ccco1 (configuration not stated)	-11	26*	-2	6	-10	51*
CCN(CC)c1ccc(NC(=O)COC(=O)C2CCN(c3ccc(C(F)(F)F)cn3)CC2)cc1	0	-1	-11	8	9	-4
CNc1nc(NCc2ccc(C)cc2C)c2sccc2n1	-8	5	-1	12	7	5
CCN(CC(=O)Nc1ccc2c(c1)OCCO2)C(=O)/C=C/c1cccc(OC)c1OC	11	25*	-20	-13	27*	17*
CC(C)=CCC/C(C)=C/CNC(=O)C[C@H]1C[C@H](C(=O)N2CCOCC2)[C@@]2(CCC3CCCC3)c3[nH]c4cc(-c5ccco5)ccc4c3CCN2C1=O	0	1	-25	10	14	-5
CN1CCN(C(CNS(=O)(=O)c2ccc(Br)cc2)c2ccc3c(c2)OCO3)CC1 (configuration not stated)	-34	-10	-4	27*	8	-5
CC(C)(C)c1ccc(C(=O)NCCC(=O)NNC(=O)COc2ccccc2F)cc1	3	3	-5	17	0	0
CCNC(=S)Nc1cccc(S(=O)(=O)Nc2ccccc2OC)c1	7	5	-15	-5	11	2
COc1cc2c(cc1OC)C(=O)N1[C@H]3c4cc(C)ccc4OC[C@@H]3[C@H](c3ccccc3)[C@]1(C)C(=O)N2	-6	2	12	8	-8	-2
CC(=O)N1CCN(C(=O)c2ccc(OC3CCN(CCc4ccccc4)CC3)cc2)CC1	-7	-9	37*	17	-14	-6
CC1CCC(C(C)C)C(OCC[N+](C)(C)C)C1 (configuration not stated)	-20	-7	100*	99*	-22	-10
CCN(CC)C1=CC2=CC(=C(C#N)C#N)CCC2CC1 (configuration not stated)	-23	384*	63*	61*	-32	230*
Cc1cc(Br)ccc1NC(=O)CN(C)C(=O)Cn1c(=O)cnc2ccccc21	-8	-7	29*	18	-17	-6
CCOC(=O)c1ccc(NC(=S)N2CCC(O)CC2)cc1	0	-3	-1	11	3	-7
CCCCC(=O)OCC(=O)C1(O)Cc2c(O)c3c(c(O)c2C(OC2CC(NC(=O)C(F)(F)F)C(O)C(C)O2)C1)C(=O)c1c(OC)cccc1C3=O (configuration not stated)	-22	33*	25	40*	-6	11
CN1CCN(c2ccccc2/C=C2/C(=O)Nc3ccccc32)CC1	-19	-9	89*	83*	-30	-11
SMILES	CHRM5 PAM	M5 ag	M1 antag	CHRM5 antagonist	CHRM1 PAM	CHRM1 agonist
N=c1sccn1CC(=O)Nc1ccccc1-c1ccccc1	-1	-8	23	-5	-8	-5
N#Cc1ccc(NC(=O)C2=COCCO2)cc1	0	2	5	-7	4	0
COCCNC(=O)CCC1CCN(Cc2ccc(-c3ccccc3)cc2)CC1	-29	-24	99*	7	-28	-9
CC(=O)NCCC1CCN(C(=O)C2CCC(=O)N(C3CCCC3)C2)CC1 (configuration not stated)	-4	-2	-2	9	1	-3
Cc1ccc(OCCOCCNC(C)C)c(Br)c1	-2	-12	-28	1	-1	-6
CCN1CCN(c2ccc(NC(=O)c3ccc(C#N)cc3F)cc2Cl)CC1	-25	-17	54*	10	-27	-8
CCOC(=O)C1CCCN(Cc2nc(N)nc(Nc3ccccc3)n2)C1 (configuration not stated)	-5	10	13	2	-9	31*
Cc1cc(C)n(C(C)CNS(=O)(=O)c2ccccc2)n1 (configuration not stated)	-8	-3	-6	15	9	-1
Cc1ccc(C)n1-n1cnc2sc3c(c2c1=O)CCCCC3	8	-8	-1	-3	-6	-6
Cc1ccc2nc(-c3cccc(-c4cccc(Cl)c4)c3)c(NCc3ccccc3)n2c1	-32	-3	27	28*	-11	-5
NC(=O)CC(NC(=O)Cc1ccc(Br)cc1)c1ccc(NC2CCN(Cc3ccccc3)CC2)c([N+](=O)[O-])c1 (configuration not stated)	-3	-13	43*	-3	-36	-13
CN1CCN(C2=C(Cl)C(=O)N(Cc3ccccc3)C2=O)CC1	-16	-8	27*	8	-26	-6
Cc1ccc(-c2csc(NC(=O)C3=COCCO3)n2)cc1	-4	0	-4	10	0	-10
COc1cc(/C=N/NC(=O)c2ccc(O)cc2)ccc1Oc1ccc([N+](=O)[O-])cn1	-10	2	-10	10	-4	0
COc1ccc(/C=N/NC(=O)c2cccc([N+](=O)[O-])c2)cc1OC(=O)c1ccc(C)cc1	57*	0	-8	-1	8	0
CN(C)c1ccc(NC(=O)N2CCOCC2)cc1	1	-4	10	-2	30*	-1
COc1ccc(OCc2cc(C(=O)NCCN3CCCC(O)C3)no2)c(Cl)c1 (configuration not stated)	8	-2	-6	-5	-5	-5
CCOC(=O)c1ccc(NC(=S)N2CCSC2c2ccc(Br)cc2)cc1 (configuration not stated)	2	14	33*	13	-4	34*
